Assay results as given in ChEMBL document CHEMBL4152256, “Structure-activity relationship of new antimalarial 1-aryl-3-susbtituted propanol derivatives: Synthesis, preliminary toxicity profiling, parasite life cycle stage studies, target exploration, and targeted delivery” (Eur J Med Chem, 2018).

Key:
[1] = tested on: Plasmodium falciparum; experiment: Antiplasmodial activity against multidrug-resistant Plasmodium falciparum FCR-3 by [3H]-hypoxanthine incorporation assay; format: functional, organism-based, FCR-3/Gambia; details: Plasmodium falciparum, FCR-3/Gambia
In short: (§1)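 Blood-stage P. falciparum 3D7 and FCR-3 were tested by a modified [3H]-hypoxanthine incorporation assay. Chloroquine was the reference in all runs.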

[2] = tested on: Plasmodium falciparum; experiment: Antiplasmodial activity against chloroquine-sensitive Plasmodium falciparum 3D7 by [3H]-hypoxanthine incorporation assay; format: functional, organism-based; details: Plasmodium falciparum, 3D7; in short: as §1
[3] = Cytotoxicity against human HepG2A16 cells by MTT assay; format: cell-based; details: HepG2A16 cells
In short: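 MTT viability assay on HepG2-A16 cells, giving CC50 values.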

[4] = Selectivity index, ratio of CC50 for human HepG2A16 cells by MTT assay to IC50 for multidrug-resistant Plasmodium falciparum FCR-3; format: toxicity; details: HepG2A16 cells, read-out: Ratio CC50/IC50
In short: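 HepG2-A16 human hepatoma cells were tested by MTT viability assay to give CC50. Blood-stage activity was measured against the multidrug-resistant P. falciparum FCR-3 strain by [3H]-hypoxanthine incorporation to give IC50. SI = CC50 HepG2 / FCR-3 IC50.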

[5] = Genotoxicity in Salmonella typhimurium TA1535 harboring pSK1002 assessed as survival at 0.125 mg/ml in absence of Sprague-Dawley rat liver S9 fraction after by SOS/umu assay relative to control; format: toxicity, organism-based; details: salmonella enterica subsp. enterica serovar typhimurium, read-out: Survival
[6] = Genotoxicity in Salmonella typhimurium TA1535 harboring pSK1002 assessed as umu gene induction at 0.125 mg/ml in absence of Sprague-Dawley rat liver S9 fraction after by SOS/umu assay relative to control; format: toxicity, organism-based; details: salmonella enterica subsp. enterica serovar typhimurium, read-out: FC
[7] = Genotoxicity in Salmonella typhimurium TA1535 harboring pSK1002 assessed as survival at 0.125 mg/ml in presence of Sprague-Dawley rat liver S9 fraction after by SOS/umu assay relative to control; format: toxicity, organism-based; details: salmonella enterica subsp. enterica serovar typhimurium, read-out: Survival
[8] = Genotoxicity in Salmonella typhimurium TA1535 harboring pSK1002 assessed as umu gene induction at 0.125 mg/ml in presence of Sprague-Dawley rat liver S9 fraction after by SOS/umu assay relative to control; format: toxicity, organism-based; details: salmonella enterica subsp. enterica serovar typhimurium, read-out: FC
[9] = Genotoxicity in Salmonella typhimurium TA1535 harboring pSK1002 assessed as survival at 0.063 mg/ml in absence of Sprague-Dawley rat liver S9 fraction after by SOS/umu assay relative to control; format: toxicity, organism-based; details: salmonella enterica subsp. enterica serovar typhimurium, read-out: Survival
[10] = Genotoxicity in Salmonella typhimurium TA1535 harboring pSK1002 assessed as umu gene induction at 0.063 mg/ml in absence of Sprague-Dawley rat liver S9 fraction after by SOS/umu assay relative to control; format: toxicity, organism-based; details: salmonella enterica subsp. enterica serovar typhimurium, read-out: FC
[11] = Genotoxicity in Salmonella typhimurium TA1535 harboring pSK1002 assessed as survival at 0.063 mg/ml in presence of Sprague-Dawley rat liver S9 fraction after by SOS/umu assay relative to control; format: toxicity, organism-based; details: salmonella enterica subsp. enterica serovar typhimurium, read-out: Survival
[12] = Genotoxicity in Salmonella typhimurium TA1535 harboring pSK1002 assessed as umu gene induction at 0.063 mg/ml in presence of Sprague-Dawley rat liver S9 fraction after by SOS/umu assay relative to control; format: toxicity, organism-based; details: salmonella enterica subsp. enterica serovar typhimurium, read-out: FC
[13] = Genotoxicity in Salmonella typhimurium TA1535 harboring pSK1002 assessed as survival at 0.031 mg/ml in absence of Sprague-Dawley rat liver S9 fraction after by SOS/umu assay relative to control; format: toxicity, organism-based; details: salmonella enterica subsp. enterica serovar typhimurium, read-out: Survival
[14] = Genotoxicity in Salmonella typhimurium TA1535 harboring pSK1002 assessed as umu gene induction at 0.031 mg/ml in absence of Sprague-Dawley rat liver S9 fraction after by SOS/umu assay relative to control; format: toxicity, organism-based; details: salmonella enterica subsp. enterica serovar typhimurium, read-out: FC
[15] = Genotoxicity in Salmonella typhimurium TA1535 harboring pSK1002 assessed as survival at 0.031 mg/ml in presence of Sprague-Dawley rat liver S9 fraction after by SOS/umu assay relative to control; format: toxicity, organism-based; details: salmonella enterica subsp. enterica serovar typhimurium, read-out: Survival
[16] = Genotoxicity in Salmonella typhimurium TA1535 harboring pSK1002 assessed as umu gene induction at 0.031 mg/ml in presence of Sprague-Dawley rat liver S9 fraction after by SOS/umu assay relative to control; format: toxicity, organism-based; details: salmonella enterica subsp. enterica serovar typhimurium, read-out: FC
[17] = Genotoxicity in Salmonella typhimurium TA1535 harboring pSK1002 assessed as survival at 0.016 mg/ml in absence of Sprague-Dawley rat liver S9 fraction after by SOS/umu assay relative to control; format: toxicity, organism-based; details: salmonella enterica subsp. enterica serovar typhimurium, read-out: Survival
[18] = Genotoxicity in Salmonella typhimurium TA1535 harboring pSK1002 assessed as umu gene induction at 0.016 mg/ml in absence of Sprague-Dawley rat liver S9 fraction after by SOS/umu assay relative to control; format: toxicity, organism-based; details: salmonella enterica subsp. enterica serovar typhimurium, read-out: FC
[19] = Genotoxicity in Salmonella typhimurium TA1535 harboring pSK1002 assessed as survival at 0.016 mg/ml in presence of Sprague-Dawley rat liver S9 fraction after by SOS/umu assay relative to control; format: toxicity, organism-based; details: salmonella enterica subsp. enterica serovar typhimurium, read-out: Survival
[20] = Genotoxicity in Salmonella typhimurium TA1535 harboring pSK1002 assessed as umu gene induction at 0.016 mg/ml in presence of Sprague-Dawley rat liver S9 fraction after by SOS/umu assay relative to control; format: toxicity, organism-based; details: salmonella enterica subsp. enterica serovar typhimurium, read-out: FC
[21] = Genotoxicity in Salmonella typhimurium TA1535 harboring pSK1002 assessed as survival at 0.008 mg/ml in absence of Sprague-Dawley rat liver S9 fraction after by SOS/umu assay relative to control; format: toxicity, organism-based; details: salmonella enterica subsp. enterica serovar typhimurium, read-out: Survival
[22] = Genotoxicity in Salmonella typhimurium TA1535 harboring pSK1002 assessed as umu gene induction at 0.008 mg/ml in absence of Sprague-Dawley rat liver S9 fraction after by SOS/umu assay relative to control; format: toxicity, organism-based; details: salmonella enterica subsp. enterica serovar typhimurium, read-out: FC
[23] = Genotoxicity in Salmonella typhimurium TA1535 harboring pSK1002 assessed as survival at 0.008 mg/ml in presence of Sprague-Dawley rat liver S9 fraction after by SOS/umu assay relative to control; format: toxicity, organism-based; details: salmonella enterica subsp. enterica serovar typhimurium, read-out: Survival
[24] = Genotoxicity in Salmonella typhimurium TA1535 harboring pSK1002 assessed as umu gene induction at 0.008 mg/ml in presence of Sprague-Dawley rat liver S9 fraction after by SOS/umu assay relative to control; format: toxicity, organism-based; details: salmonella enterica subsp. enterica serovar typhimurium, read-out: FC
[25] = Genotoxicity in Salmonella typhimurium TA1535 harboring pSK1002 assessed as survival at 0.004 mg/ml in absence of Sprague-Dawley rat liver S9 fraction after by SOS/umu assay relative to control; format: toxicity, organism-based; details: salmonella enterica subsp. enterica serovar typhimurium, read-out: Survival
[26] = Genotoxicity in Salmonella typhimurium TA1535 harboring pSK1002 assessed as umu gene induction at 0.004 mg/ml in absence of Sprague-Dawley rat liver S9 fraction after by SOS/umu assay relative to control; format: toxicity, organism-based; details: salmonella enterica subsp. enterica serovar typhimurium, read-out: FC
[27] = Genotoxicity in Salmonella typhimurium TA1535 harboring pSK1002 assessed as survival at 0.004 mg/ml in presence of Sprague-Dawley rat liver S9 fraction after by SOS/umu assay relative to control; format: toxicity, organism-based; details: salmonella enterica subsp. enterica serovar typhimurium, read-out: Survival
[28] = Genotoxicity in Salmonella typhimurium TA1535 harboring pSK1002 assessed as umu gene induction at 0.004 mg/ml in presence of Sprague-Dawley rat liver S9 fraction after by SOS/umu assay relative to control; format: toxicity, organism-based; details: salmonella enterica subsp. enterica serovar typhimurium, read-out: FC
[29] = Genotoxicity in Salmonella typhimurium TA1535 harboring pSK1002 assessed as survival at 0.002 mg/ml in absence of Sprague-Dawley rat liver S9 fraction after by SOS/umu assay relative to control; format: toxicity, organism-based; details: salmonella enterica subsp. enterica serovar typhimurium, read-out: Survival
[30] = Genotoxicity in Salmonella typhimurium TA1535 harboring pSK1002 assessed as umu gene induction at 0.002 mg/ml in absence of Sprague-Dawley rat liver S9 fraction after by SOS/umu assay relative to control; format: toxicity, organism-based; details: salmonella enterica subsp. enterica serovar typhimurium, read-out: FC
[31] = Genotoxicity in Salmonella typhimurium TA1535 harboring pSK1002 assessed as survival at 0.002 mg/ml in presence of Sprague-Dawley rat liver S9 fraction after by SOS/umu assay relative to control; format: toxicity, organism-based; details: salmonella enterica subsp. enterica serovar typhimurium, read-out: Survival
[32] = Genotoxicity in Salmonella typhimurium TA1535 harboring pSK1002 assessed as umu gene induction at 0.002 mg/ml in presence of Sprague-Dawley rat liver S9 fraction after by SOS/umu assay relative to control; format: toxicity, organism-based; details: salmonella enterica subsp. enterica serovar typhimurium, read-out: FC
[33] = Genotoxicity in Salmonella typhimurium TA1535 harboring pSK1002 assessed as survival at 0.001 mg/ml in absence of Sprague-Dawley rat liver S9 fraction after by SOS/umu assay relative to control; format: toxicity, organism-based; details: salmonella enterica subsp. enterica serovar typhimurium, read-out: Survival
[34] = Genotoxicity in Salmonella typhimurium TA1535 harboring pSK1002 assessed as umu gene induction at 0.001 mg/ml in absence of Sprague-Dawley rat liver S9 fraction after by SOS/umu assay relative to control; format: toxicity, organism-based; details: salmonella enterica subsp. enterica serovar typhimurium, read-out: FC
[35] = Genotoxicity in Salmonella typhimurium TA1535 harboring pSK1002 assessed as survival at 0.001 mg/ml in presence of Sprague-Dawley rat liver S9 fraction after by SOS/umu assay relative to control; format: toxicity, organism-based; details: salmonella enterica subsp. enterica serovar typhimurium, read-out: Survival
[36] = Genotoxicity in Salmonella typhimurium TA1535 harboring pSK1002 assessed as umu gene induction at 0.001 mg/ml in presence of Sprague-Dawley rat liver S9 fraction after by SOS/umu assay relative to control; format: toxicity, organism-based; details: salmonella enterica subsp. enterica serovar typhimurium, read-out: FC

O=[N+]([O-])c1ccc(N2CCN(CCC(O)c3ccc(F)c4ccccc34)CC2)cc1 (centres undefined)
IC50 [1]: 1.71 µM | IC50 [2]: 4.74 µM | CC50 [3]: 12.5 µM | selectivity ratio [4]: 7 | viability at 0.125 mg/ml [5]: 145% | fold induction at 0.125 mg/ml [6]: 0.6 | viability at 0.125 mg/ml [7]: 128% | fold induction at 0.125 mg/ml [8]: 0.5 | viability at 0.063 mg/ml [9]: 124% | fold induction at 0.063 mg/ml [10]: 0.7 | viability at 0.063 mg/ml [11]: 118% | fold induction at 0.063 mg/ml [12]: 0.5 | viability at 0.031 mg/ml [13]: 105% | fold induction at 0.031 mg/ml [14]: 0.8 | viability at 0.031 mg/ml [15]: 122% | fold induction at 0.031 mg/ml [16]: 0.5 | viability at 0.016 mg/ml [17]: 83.8% | fold induction at 0.016 mg/ml [18]: 1.1 | viability at 0.016 mg/ml [19]: 117% | fold induction at 0.016 mg/ml [20]: 0.5 | viability at 0.008 mg/ml [21]: 84.2% | fold induction at 0.008 mg/ml [22]: 1.3 | viability at 0.008 mg/ml [23]: 118% | fold induction at 0.008 mg/ml [24]: 0.6 | viability at 0.004 mg/ml [25]: 84.9% | fold induction at 0.004 mg/ml [26]: 1.2 | viability at 0.004 mg/ml [27]: 109% | fold induction at 0.004 mg/ml [28]: 0.9 | viability at 0.002 mg/ml [29]: 87% | fold induction at 0.002 mg/ml [30]: 0.8 | viability at 0.002 mg/ml [31]: 107% | fold induction at 0.002 mg/ml [32]: 0.9 | viability at 0.001 mg/ml [33]: 88% | fold induction at 0.001 mg/ml [34]: 0.5 | viability at 0.001 mg/ml [35]: 110% | fold induction at 0.001 mg/ml [36]: 0.8

COC(=O)c1ccc(C(O)CCN2CC=C(c3ccc(F)cc3)CC2)cc1 (centres undefined)
IC50 [1]: 1.13 µM | IC50 [2]: 10.5 µM | CC50 [3]: 509 µM | selectivity ratio [4]: 451 | viability at 0.031 mg/ml [13]: 94.4% | fold induction at 0.031 mg/ml [14]: 0.9 | viability at 0.031 mg/ml [15]: 138% | fold induction at 0.031 mg/ml [16]: 0.7 | viability at 0.016 mg/ml [17]: 89.4% | fold induction at 0.016 mg/ml [18]: 1 | viability at 0.016 mg/ml [19]: 103% | fold induction at 0.016 mg/ml [20]: 1 | viability at 0.008 mg/ml [21]: 97.5% | fold induction at 0.008 mg/ml [22]: 0.9 | viability at 0.008 mg/ml [23]: 104% | fold induction at 0.008 mg/ml [24]: 1 | viability at 0.004 mg/ml [25]: 99.4% | fold induction at 0.004 mg/ml [26]: 0.8 | viability at 0.004 mg/ml [27]: 101% | fold induction at 0.004 mg/ml [28]: 0.9 | viability at 0.002 mg/ml [29]: 109% | fold induction at 0.002 mg/ml [30]: 0.9 | viability at 0.002 mg/ml [31]: 103% | fold induction at 0.002 mg/ml [32]: 1 | viability at 0.001 mg/ml [33]: 124% | fold induction at 0.001 mg/ml [34]: 0.7 | viability at 0.001 mg/ml [35]: 110% | fold induction at 0.001 mg/ml [36]: 0.8
